Laboratory results from ChEMBL document CHEMBL3272064, “Mode of action and quantitative structure-activity correlations of tuberculostatic drugs of the isonicotinic acid hydrazide type” (J Med Chem, 1976).
In brackets after ≈: the same amount, converted by molar mass.

How the values were obtained:
[1] = tested on: Mycobacterium tuberculosis; assay: Antibacterial activity against Mycobacterium tuberculosis using acidic culture media at pH 5.9 assessed as growth inhibition; type: functional
[2] = tested on: Mycobacterium tuberculosis; assay: Antibacterial activity against Mycobacterium tuberculosis assessed as growth inhibition at pH 7; type: functional
[3] = Dissociation constant, pKa of the compound
[4] = Retardation factor, Rm of the compound in acetone-water-silica gel layer; type: physicochemical; conditions: buffer
How it was run: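 Reversed-phase partition chromatography. The mobile phase was acetone–water; the stationary phase was a silica gel layer impregnated with a paraffin solution in n-hexane.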

[5] = tested on: Mycobacterium tuberculosis; assay: Antibacterial activity against Mycobacterium tuberculosis H37Rv assessed as growth inhibition by two-fold serial dilution method; type: functional; conditions: for MIC: Mycobacterium tuberculosis, H37Rv
[6] = Dissociation constant, pKa of the compound at 25 degC by spectrophotometric analysis; type: physicochemical
How it was run: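 Determined spectrophotometrically at 25 °C (±1). For the approximate value of the nitro-substituted pyridine, the Hammett acidity function (H0) was used.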

[7] = tested on: Mycobacterium tuberculosis; assay: Antibacterial activity against Mycobacterium tuberculosis assessed as growth inhibition in presence of 16 uM nicotinic acid hydrazide; type: functional
[8] = 1-octanol-phosphate buffer partition coefficient, log P of the compound at pH 7.4; type: physicochemical
[9] = tested on: Mycobacterium tuberculosis; assay: microbe, parasite or virus in culture
[10] = tested on: Mycobacterium tuberculosis; assay: Antibacterial activity against Mycobacterium tuberculosis assessed as growth inhibition; type: functional
How it was run: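 Liquid-culture serial dilution against M. tuberculosis H37Rv, with √2 dilution steps. The test medium had 0.7% protein content. MIC (μM) was taken as the average of at least two determinations. Isoniazid served as the standard in every experiment. Activity was expressed as 1/MIC.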

Structure (SMILES)	pKa [3]	Rm [4]	log(1/MIC) [5]	also measured
O=C(O)c1ccncc1 [ISONICOTINIC ACID]	4.84	–	–	MIC [1]: 128 µM (≈ 15.8 µg/mL); MIC [2]: > 4000 µM
NNC(=O)c1ccnc(Cl)c1	–	0.63	-2.593	–
CC(=O)Nc1cc(C(=O)NN)ccn1	–	0.266	-3.332	–
CCN(CC)c1ccccn1	–	–	–	pKa [6]: 7.32
CC(=O)NCc1cc(C(=O)NN)ccn1	–	0.34	-2.386	–
CCOc1ccccn1	–	–	–	pKa [6]: 3.47
NNC(=O)c1ccnc(Cc2ccccc2)c1	–	1.365	-1.585	–
Brc1ccccn1	0.9	–	–	–
COc1ccccn1	3.06	–	–	–
NNC(=O)c1ccnc([N+](=O)[O-])c1	–	0.577	-2.569	–
C=Cc1cc(C(=O)NN)ccn1	–	1.02	-1.544	–
CCCc1ccccn1	5.97	–	–	–
CCOc1cc(C(=O)NN)ccn1	–	0.954	-2.655	–
Nc1ccccn1 [2-AMINOPYRIDINE]	6.71	–	–	–
NNC(=O)c1ccnc(-c2ccccc2)c1	–	1.643	-1.699	–
CC(C)Cc1cc(C(=O)NN)ccn1	–	1.366	-2.653	MIC [5]: 450 µM (≈ 87 µg/mL)
CCCc1cc(C(=O)NN)ccn1	–	1.168	-1.742	–

Structure (SMILES)	pKa [3]	Rm [4]	log(1/MIC) [5]	also measured
NNC(=O)c1ccnc(Br)c1	–	0.866	-2.79	MIC [5]: 616 µM (≈ 133 µg/mL)
Fc1ccccn1	0.44	–	–	–
CC(=O)Nc1ccccn1	4.09	–	–	–
CCc1cc(C(=O)NN)ccn1	–	0.862	-1.324	–
C=Cc1ccccn1	4.98	–	–	–
NNC(=O)c1ccnc(F)c1	–	0.42	-2.415	MIC [5]: 260 µM (≈ 40.3 µg/mL)
NNC(=O)c1ccnc(N)c1	–	0.32	-1.161	–
COc1cc(C(=O)NN)ccn1	–	0.783	-2.185	–
NNC(=O)c1ccncc1 [ISONIAZID]	–	0.372	-0.041	MIC [7]: 1900 µM; MIC [5]: 1.1 µM (≈ 0.151 µg/mL); logD [8]: -1.14; MIC [9]: 0.5 µM (≈ 0.0686 µg/mL); MIC [10]: 1 µM (≈ 0.137 µg/mL)
c1ccc(Cc2ccccn2)cc1	5.13	–	–	–
NNC(=O)c1cccnc1 [NICOTINIC ACID HYDRAZIDE]	–	–	–	MIC [10]: 1900 µM (≈ 261 µg/mL)
Cc1cc(C(=O)NN)ccn1	–	0.697	-0.716	–
NNC(=O)c1ccnc(I)c1	–	0.931	-2.404	–
CCc1ccccn1	5.97	–	–	–
CC(=O)NCc1ccccn1	–	–	–	pKa [6]: 4.23
CCN(CC)c1cc(C(=O)NN)ccn1	–	1.383	-2.856	–
